Where “and” joins values, the source holds several entries; their conditions need not be identical. Equal values may be shown once. Entries after “also recorded” stand apart in the source; their conditions may differ.
How the values were obtained:
[1] = molecular target: 20S proteasome chymotrypsin-like (CT-L, β5) activity (Homo sapiens, UniProt P28074); assay type: in vivo, CB-17 SCID mice bearing human MM.1S tumors; settings: MM1.S, iv, read-out: CT-L proteasome activity inhibition in tumors, tumor, 24h after a single treatment, 0.15 mg/kg i.v.
[2] = tested on: 20S proteasome CT-L, C-L, and T-L activities; experiment: Ex vivo 20S proteasome activities; assay type: in vivo, CB-17 SCID mice bearing human MM.1S tumors; settings: for inhibition of all three proteasome activities in tumor: approximately
How it was run: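 Male CB-17 SCID mice (4-6 wk) carrying s.c. flank MM.1S xenografts (5.0 × 10^6 cells) were dosed i.v. at ∼200-300 mm3 with 0.15 mg/kg once (D1) or three times (D1, D4, D8), or with vehicle (2% DMSO in 5% Solutol). Euthanasia at 10 min, 1, 4, 24h. Homogenates used 20 μg protein in HEPES/EDTA pH 8.0 buffer with 60 μM fluorogenic substrate (Bz-VGR-AMC for T-L) and 0.05% SDS for CT-L/C-L. Reported as % inhibition vs vehicle; mean ± SD, n = 3.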

[3] = tested on: MM.1S tumors; experiment: Human plasmacytoma xenograft efficacy study; assay type: in vivo, CB-17 SCID mice; settings: 0.15 mg/kg i.v. twice a week for three weeks
How it was run: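 Male CB-17 SCID mice (4-6 wk) were given 5.0 × 106 MM.1S cells s.c. in the flank in serum-free RPMI. They then received 0.15 mg/kg i.v. or vehicle (2% DMSO/98% of 5% Solutol) twice weekly for three weeks (D1, D4, D8, D11, D15, D18); n=5 per group. Tumors were measured with calipers every third day, and volume was calculated as V = 0.5 a × b2. Mean ± SD; Student's t test, P < 0.05.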

[4] = Tolerability in efficacy study; assay type: in vivo, CB-17 SCID mice; settings: 0.15 mg/kg i.v. twice a week for three weeks
[5] = tested on: caspase-3 activation / PARP cleavage in xenografted MM.1S tumors; experiment: In situ detection of apoptosis and immunoblot; assay type: in vivo, CB-17 SCID mice
How it was run: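 Xenograft-bearing mice were treated i.v. with 0.15 mg/kg or vehicle twice weekly for three weeks. Tumors were harvested on Day 21, either 3h after the last dose (immunoblot) or at endpoint (IHC). For in situ staining, apoptotic cells were identified by cleaved caspase-3. Tumor lysates (three mice per group) were immunoblotted for PARP, cleaved caspase-3 and GAPDH, using HRP-conjugated secondary antibodies and ECL detection.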

[6] = tested on: CHOP/GADD153, phospho-eIF2α, Bip, Hsp70 in xenografted MM.1S tumors; experiment: Immunoblot of ER stress proteins in tumor lysates; assay type: in vivo, CB-17 SCID mice; settings: tumors harvested 3h after last dose (Day 21)
[7] = tested on: Factor VIII-positive cells in xenografted MM.1S tumors; experiment: IHC Factor VIII staining; assay type: in vivo, CB-17 SCID mice; settings: vs vehicle alone, tumors harvested Day 21
How it was run: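 Xenograft-bearing mice received vehicle or 0.15 mg/kg i.v. twice weekly for three weeks. MM.1S tumors were harvested 3h after the last dose (Day 21), and paraffin-embedded sections were immunostained for Factor VIII as an angiogenesis marker. The images shown are representative of two mice per treatment.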

[8] = tested on: proteasome; settings: rats, single dose 0.15 mg/kg; ref Chauhan, et al 2005; cited from earlier work
[9] = tested on: CT-L proteasome activity; settings: MTD doses (0.7 mg/m^2), other clinical trials; cited from earlier work
[10] = tested on: proteasome; settings: ref Chauhan, et al 2005; cited from earlier work
[11] = tumors, single dose 0.15 mg/kg i.v.

C[C@@]12OC(=O)[C@]1([C@@H](O)[C@@H]1C=CCCC1)NC(=O)[C@@H]2CCCl [NPI-0052, marizomib]
inhibition at 0.15 mg/kg [1]: 60%
time to onset of inhibition of all three proteasome activities ([2]; PWB, liver, spleen, lung, kidney, single dose 0.15 mg/kg i.v.): ≤ 10 min
time for proteasome activities to return to baseline ([2]; all tissues examined except PWB and tumors, single dose): ≤ 24 h
inhibition of proteasome activity in brain ([2]; brain tissue, any time point after single or three doses, 0.15 mg/kg i.v., 0.15 mg/kg): does not inhibit; also recorded: no significant inhibition
time for recovery of all three proteasome activities ([2]; liver, kidney, lung, spleen, after three doses): ≤ 24 h
inhibition of all three proteasome activities in most tissues ([2]; most tissues, without significant toxicity): greater than 70%
duration of proteasome inhibition ([2]; other organs (lung, liver, spleen, kidney)): < 24 h
inhibition of all three proteasome activities in tumor ([2]; 24h post single dose): 25-60%
inhibition of all three proteasome activities in tumor ([2]; 24h post third dose): 70-80%
duration of proteasome inhibition ([2]; tumors and PWB): > 24 h
inhibition of all three proteasome activities ([2]; tumors, PWB and other tissues except brain, within 10 mins following the third dose, 0.15 mg/kg i.v.): 65-90%
time of maximal inhibition of proteasome activities in tumors [2, 11]: 24 h
time to onset of inhibition of proteasome activities in tumors [2, 11]: ≤ 1 h
day on which anti-MM activity (delay in tumor growth) was first evident [3]: 7 days and 5 to 7 days
tumor growth relative to vehicle-treated control [3]: significantly decreased tumor growth
toxicity (body weight, overall appearance) [4]: not associated with any toxicity
PARP cleavage in tumor lysates ([5]; tumors harvested 3h after last treatment (Day 21)): robust cleavage
caspase-3 positive cells in tumor sections ([5]; tumors harvested day 21, vs untreated control mice): increased numbers of caspase-3 positive cells
endoplasmic stress-response proteins in tumor lysates [6]: upregulation of CHOP/GADD153, phospho-eIF2α, Bip, and Hsp70
Factor VIII-positive cells in tumor sections [7]: dramatically decreased
time for recovery of proteasome inhibition in PWB [8]: ≤ 7 days
inhibition of CT-L proteasome activity at MTD doses [9]: Complete inhibition
neuropathy or myelosuppression at MTD doses [9]: without evidence of neuropathy or myelosuppression

CC(C)C[C@H](NC(=O)[C@H](Cc1ccccc1)NC(=O)c1cnccn1)B(O)O [bortezomib]
time for recovery of proteasome activity in blood [10]: ≥ 48 h

From PMC4427841 (British journal of haematology, 2010)
